CR mimetic SO: yeast age-related superoxide inhibition as caloric restriction mimetic; S. cerevisiae aged cells, superoxide DHE fluorescence; hits give low values; superoxide response (% of plate mean), % at 10 µM; 0.18% of 330,000 active; AID 2690;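 active means superoxide response under a set limit, about three screen SD below normal, cut at about 65% in these data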;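 further: yeast aged for seven days with compound at 30 °C before DHE staining; 100% = average MFI of all compound-treated wells on the plate with controls excluded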
proKLK7 act: proKLK7 (human) activation, primary screen. 0.9% of 370,000 active. purified proKLK7, EDANS-DABCYL substrate fluorescence; 100% is mature enzyme control, 0% vehicle. activation, % at 7 µM. P49862;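 active means activation above the mean of all tested compounds plus 3 SD, computed per campaign excluding outliers beyond control limits, cut at about 13% in these data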
Target sequence (P49862 whole entry, looked up): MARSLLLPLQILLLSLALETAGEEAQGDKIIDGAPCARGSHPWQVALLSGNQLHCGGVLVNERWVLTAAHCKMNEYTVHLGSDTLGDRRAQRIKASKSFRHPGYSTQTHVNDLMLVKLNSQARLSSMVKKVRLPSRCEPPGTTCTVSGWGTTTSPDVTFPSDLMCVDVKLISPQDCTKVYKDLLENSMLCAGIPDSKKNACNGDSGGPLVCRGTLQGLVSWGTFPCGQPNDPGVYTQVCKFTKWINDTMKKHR
Rce1 inhib: inhibitors of yeast Ras-converting enzyme | Q03530 | yeast membranes, quenched prenylated peptide cleavage fluorescence | calls only | 0.27% of 290,000 active | AID 2563;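 active means fall in fluorescence gain of 50% or more versus controls, with final raw signal at or below 3038400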;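 further: plate controls were neutral control wells for no effect and wells lacking membranes for full effect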
Target sequence (Q03530 whole entry, looked up): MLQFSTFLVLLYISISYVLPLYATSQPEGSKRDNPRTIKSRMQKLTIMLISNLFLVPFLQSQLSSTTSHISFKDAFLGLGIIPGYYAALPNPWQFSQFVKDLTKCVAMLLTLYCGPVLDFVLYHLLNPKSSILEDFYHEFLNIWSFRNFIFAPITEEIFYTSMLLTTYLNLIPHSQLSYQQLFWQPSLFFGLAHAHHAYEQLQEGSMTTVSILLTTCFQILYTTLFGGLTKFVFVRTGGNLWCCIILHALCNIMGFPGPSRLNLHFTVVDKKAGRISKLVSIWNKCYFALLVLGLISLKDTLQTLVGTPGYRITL
V-ATPase pHluor: yeast V-ATPase proton transport regulation by pHLuorin; S. cerevisiae, pHLuorin cytosolic pH fluorescence; response, % at 10 µM; 0.37% of 350,000 active; in the data active means response mostly above about 7.3%, no sharp cut-off; inactive means mostly below about 5.4%; further: actives read high
T cell modulator: T cell immune modulation candidate; 2C CD8+ T cell-vesicle binding, flow cytometry; hits give low values; response (vesicle binding), % at 7 µM; 0.068% of 330,000 active; AID 2052;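 active means response, share of CD8 T cells binding vesicles, and their 90th percentile fluorescence all below set limits, cut at about 80% in these data, passing the limit was not always enough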;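 further: values below 100% mean blocked vesicle binding to the CD8+ T cells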
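System: murine 2C transgenic CD8+ T lymphocytes; also added: QL9-loaded Drosophila micro-vesicles; times: binding 1.5 h at 37 °C; measured by: flow cytometry, PE anti-B7-1 (FL2) versus Alexa647 anti-CD8 (FL8), PFA-fixed; control set: Peptide-free naked vesicles (low) and QL9 vesicles with 0.7% DMSO vehicle (high)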
beta cell repl: inducers of beta-cell replication in MIN6 cells; MIN6 cells proliferation, ATPlite luminescence, 48 h; cells starved in 0.2% serum; 100% = growth in 10% serum; proliferation, % at 10 µM; 0.29% of 330,000 active;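 active means compounds whose signal lies at least 3.5 SD above the mean of all wells on their plate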;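 further: 0% = DMSO-treated cells in low-serum medium and 100% = 10% serum control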
Active calls of the source: *; i = inactive; / = no result given; + = active, no number. Most compounds without a hit are left out; they make up all but 1.9% or so of the library.

SMILES	CR mimetic SO	proKLK7 act	Rce1 inhib	V-ATPase pHluor	T cell modulator	beta cell repl
CC1(C)CC2CC(C)(CN2S(=O)(=O)c2ccc(N)cc2)C1 (configuration not stated)	101.5	-0.4	+	-0.2	553.1	-3.6
CSc1ccccc1NC(=O)COC(=O)Cc1ccsc1	83.3	0.0	/	-2.0	381.9	2.5
O=S(=O)(c1ccccc1)c1cnn2c(C(F)(F)F)cc(-c3ccc(F)cc3)nc12	105.2	-0.5	+	-1.8	296.5	1.6
CC1(C(=O)N(CC(=O)NC2CCCC2)Cc2ccco2)CC(=O)N=C2C=CC=CN21 (configuration not stated)	80.7	2.4	+	1.2	333.9	1.6
CN(C)c1ccc(/C=N/NC(=O)CNC(=O)c2ccc3c(c2)OCCO3)cc1	99.3	2.4	+	-0.5	553.9	0.2
Cc1c(CC(=O)O)c(=O)oc2c(C)c(OCc3ccc(F)cc3Cl)ccc12	102.6	-0.7	i	1.9	139.2	-3.0
CCOC(=O)N1CCN(C(=O)c2ccc(CS(=O)Cc3ccc(C)cc3)o2)CC1 (configuration not stated)	69.2	-0.4	i	0.2	42.8*	-0.5
O=S1(=O)C=CCN1Cc1cn(Cc2ccc(Cl)cc2)nn1	/	-0.5	/	/	/	/
CCCC(=O)C1=C(O)C(C(=O)OC)C(C)(C)CC1=Nc1ccc(N)cc1 (configuration not stated)	92.9	0.5	i	1.5	315.5	-3.1
COC(C[C@H](O)C[C@H](O)[C@@H](C)OCc1ccccc1)OC	/	0.1	+	3.7	/	3.6
CCCCNC(=O)C1c2cc(OC)c(OC)cc2C(=O)N(C)C1c1ccc(OC)cc1 (configuration not stated)	107.2	-0.4	i	-1.7	363.9	-0.6
Cc1ccc(OCC(O)Cn2c3ccccc3c3ccccc32)cc1 (configuration not stated)	99.5	-0.3	i	0.2	386.7	-4.9
CN1C[C@@H]2C(c3ccccc3)C3(c4ccc(C#N)cc4)CC2(C3)[C@H]1c1ccccc1 (some centres not stated)	95.2	0.3	i	-1.2	320.4	0.2
CC(C)C(NC(=O)c1ccco1)C(=O)NCC(c1ccco1)N(C)C (configuration not stated)	94.5	0.1	i	16.3*	261.4	-0.8
COc1ccc(CN(C2CCCC2)S(=O)(=O)c2ccc(-n3cnnn3)c(OC)c2)cc1OC	114.5	-0.2	+	-5.9	287.4	-0.3
CCN(CC)c1ccc(C(=O)c2ccccc2C(=O)O)c(O)c1	99.6	-0.2	+	1.9	541.1	0.2
Cn1c(=NC(=O)c2ccc(S(=O)(=O)N3CCCc4ccccc43)cc2)sc2cc(S(C)(=O)=O)ccc21	120.5	-0.5	i	-1.5	173.4	0.0
CC(C)OC(=O)CSc1nc2c(cc1C#N)CCCCC2	102.0	0.3	i	5.3	402.3	1.7
COc1ccc2c(c1)OC13CCCCC1C2C(C(=O)c1ccccc1)C(=O)N3 (configuration not stated)	106.2	0.3	i	20.1*	267.3	-2.3
CC(=O)CC[C@@H]1CC[C@]2(CCCN(C(=O)c3ccno3)C2)O1	/	-0.1	/	/	/	/
COc1ccccc1C(=O)n1nc(-c2ccco2)nc1SC	99.9	0.8	i	-0.3	28.5*	-1.8
COC(C/C=C/[C@H](O)[C@H](C)OCc1ccccc1)OC	/	-0.4	+	1.6	/	3.4
O=S(=O)(NCC1CCCO1)c1ccc(Cl)c2ccccc12 (configuration not stated)	/	0.1	/	1.9	/	/
CCOC(=O)CC(=O)Nc1ccccc1C(=O)O	100.5	-0.5	i	-8.0	260.8	0.4
O=C(CSc1cccc2cccnc12)OCC(=O)c1ccccc1	91.3	73.3*	i	-3.4	275.8	-3.2
SMILES	CR mimetic SO	proKLK7 act	Rce1 inhib	V-ATPase pHluor	T cell modulator	beta cell repl
CCn1cc([N+](=O)[O-])c(=O)c2cc(F)c(N3CCOCC3)cc21	95.4	0.6	i	-0.9	344.8	-2.1
O=C(NC1CCCCC1)c1nc(C2CCNCC2)oc1-c1ccccc1	/	0.1	/	/	/	/
CCOC(=O)N1CCN(C(=O)c2ccc3c(c2)N(CC)CCS3)CC1	99.2	13.5*	i	-3.0	574.0	-3.0
COc1ccc(CC(=O)NNS(=O)(=O)c2cccc([N+](=O)[O-])c2)cc1OC	99.5	0.6	i	1.4	122.1	0.0
CCOC(=O)[C@]12CCCCC/C=C\1N(CCc1ccc(Cl)cc1)C(=O)[C@H]2CC(=O)N1CCC(c2ccccc2)CC1	/	0.1	/	/	/	/
O=C(COC(=O)CNC(=O)c1ccc(Cl)cc1)Nc1ccc(Cl)cn1	114.1	-0.3	/	13.2*	199.7	0.8
Cc1ccc(-c2nnc(Nc3cccc(O)c3)c3ccccc23)cc1S(=O)(=O)NCCO	97.4	0.5	i	2.2	162.9	-2.6
O=C(NCCc1nc2ccccc2[nH]1)c1ccc(Cl)c([N+](=O)[O-])c1	111.2	-0.8	i	-2.6	217.1	-3.9
COCCN(C(=O)CSc1nnc(-c2ccc(C(C)(C)C)cc2)n1N)c1c(N)n(CC(C)C)c(=O)[nH]c1=O	100.2	0.5	i	-2.8	419.1	-2.0
CCOC(=O)CSC1=NC(=O)/C(=C\c2ccc(Cl)cc2)S1	90.2	-0.2	i	11.0*	i	-6.1
COC(C/C=C/[C@@H](O)[C@H](C)OCc1ccccc1)OC	/	0.4	+	0.5	/	5.0
CCCCn1nc2cc(C(=O)NCc3ccco3)ccc2c1OCC	94.3	5.5	i	0.5	i	5.4
CC(C)CNC(=O)Nc1ccc(F)c(Cl)c1	102.5	0.5	+	6.7	240.1	1.8
Cc1cc2[nH]c(=O)c(=O)[nH]c2cc1S(=O)(=O)NCC(C)c1ccccc1 (configuration not stated)	/	10.9	/	/	/	/
O=C(CN1N=C(c2ccccc2)CCC1=O)NCCN1CCc2ccccc2C1	80.9	0.3	i	3.8	158.1	4.6*
Cc1ccc(NC(=O)Nc2cccs2)cc1	105.0	-0.6	i	23.3*	229.9	-4.7
CC(=O)c1ccc(C(=O)N2CCCC(CO)(Cc3ccccc3C)C2)s1 (configuration not stated)	/	0.7	i	0.4	/	-1.2
CCCc1cc(=O)[nH]c2nnc(SCC(=O)N3CC(C)OC(C)C3)n12 (configuration not stated)	96.7	-0.6	i	-1.9	192.9	2.6
C[C@]12c3[nH]c4cc(-c5ccco5)ccc4c3CCN1C(=O)[C@@H](CC(=O)NCC13CC4CC(CC(C4)C1)C3)C[C@@H]2C(=O)N1CCOCC1	96.1	-11.6	/	1.1	/	/
CCCNS(=O)(=O)c1ccc(OCC(=O)N(C)Cc2ccccc2)cc1	59.8*	0.5	i	-1.0	106.3	1.2
O=C1c2ccccc2NC(c2cccc(F)c2)N1Cc1ccccc1 (configuration not stated)	110.2	10.8	i	0.4	8.2	0.1
CCn1cc(Br)c(C(=O)NN)n1	115.1	0.1	i	-11.0	341.7	0.5
C[C@H](CO)N1C[C@H](C)[C@@H](CN(C)C)Oc2c(NS(=O)(=O)c3ccccc3)cccc2C1=O	92.8	0.2	/	2.6	0.0*	1.2
O=C(Cc1c[nH]c2ccccc12)Nc1ccc(Nc2cccnc2)c(-c2cccc(Cl)c2)c1	/	-3.0	/	/	/	/

Screening data deposited in PubChem by several laboratories.
